Tb MetRS inh = Trypanosoma brucei MetRS inhibition | inhibition, % at 11.9 µM | purified T. brucei MetRS, ATP depletion, Kinase-Glo luminescence | 360,000 compounds, 0.4% hits;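 active = inhibition above a per-plate cutoff of the control wells' mean inhibition plus 3 SD, cut at about 5.5% in these data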;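 also: 0% = DMSO wells median and 100% = median of wells with control inhibitor compound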
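Assay system: T. brucei methionyl-tRNA synthetase, purified | Medium: HEPES buffer with MgCl2, KCl, DTT, spermine, BSA, pyrophosphatase | Compound: 11.9 µM single point | Incubation: 15 min enzyme-compound preincubation, 2 h reaction, 10 min detection, 25 °C | Measured by: Kinase-Glo luciferase luminescence reporting remaining unconsumed ATP | Measure: % inhibition normalized to control-well medians | Replication: Singlicate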
WT yeast gro inh = growth inhibition of WT yeast, mitochondrial fusion screen; mitochondrial fusion phenotypic screen, WT strain; 190,000 compounds, 2.1% hits; inhibition, % at 10 µM; in the data active = inhibition above about 58%; tested in S. cerevisiae
EBV gp42 block = blocks Epstein-Barr virus glycoprotein 42 binding; Q1HVG2; Fluorescence polarization binding assay, mP read-out; inhibition, % (tested at 21.74 µM); 220,000 compounds, 0.42% hits; AID 1085; in the data active = inhibition above about 50%
Target sequence (Q1HVG2 whole entry, looked up): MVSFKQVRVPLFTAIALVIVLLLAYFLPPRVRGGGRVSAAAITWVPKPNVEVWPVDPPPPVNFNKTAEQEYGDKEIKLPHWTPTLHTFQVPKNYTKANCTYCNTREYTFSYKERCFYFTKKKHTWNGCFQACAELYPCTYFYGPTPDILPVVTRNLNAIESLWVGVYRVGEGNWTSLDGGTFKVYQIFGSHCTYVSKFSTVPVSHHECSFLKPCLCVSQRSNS
CHOP inh = inhibitors of CHOP induction in ER stress response; CHO-K1 CHOP-promoter luciferase, tunicamycin-induced, 15-18 h; inhibition, % at 10 µM; 220,000 compounds, 3.8% hits; AID 2732;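 active = compounds that reduced the stress-induced luciferase reporter signal by more than about 70% of percent inhibition, limit read from the data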;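 also: 0% = tunicamycin plus vehicle and 100% = wells without tunicamycin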
MPTP block = blocks calcium-induced mitochondrial swelling; isolated mouse mitochondria, Ca2+ swelling absorbance, 30 min; inhibition, % at 10 µM; 360,000 compounds, 1.4% hits;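 active = inhibition of 50% or more, scaled per plate between neutral and stimulator controls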;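 also: 0% = DMSO wells given calcium and 100% = 1 mM EGTA wells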
GRIN3A LBD mod = modulates the human NR3A ligand-binding domain; NR3A LBD differential scanning fluorimetry, Tm shift; 0% = protein alone, 100% = glycine-bound protein; Tm shift relative to glycine control, % at 25 µM; 340,000 compounds, 2.5% hits; AID 1259313;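 active = melting temperature shift of at least 10% of the positive control shift, at one fixed dose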
* marks the source's active call; other numbers are inactive results; nt = not tested or not shown. Sampled rows, rich in hits. Any-hit rate of the full collection: about 6.4%.

SMILES	Tb MetRS inh	WT yeast gro inh	EBV gp42 block	CHOP inh	MPTP block	GRIN3A LBD mod
CCOc1ccc(CNC(=O)C2CCN(S(=O)(=O)c3ccc4c(c3)CCCC(=O)N4)CC2)cc1	0	nt	nt	nt	-1	-3
CCOC(=O)c1c[nH]c(=S)n1C	-1	nt	-11	9	-1	1
NC(=O)c1c(NC(=O)C2COc3ccccc3O2)sc2c1CCN(Cc1ccccc1)C2 (stereo not given)	-1	-5	-98	79*	1	2
CCn1c(O)c(C2=c3ccccc3=NC2=O)c2cc(Br)ccc21	nt	72*	5	23	nt	2
COc1ccc(-c2sc3cc(OC)c(OC)cc3c2-c2ccc(O)cc2)cc1	-1	nt	nt	nt	-1	3
COc1ccc(/C=C(\C#N)C(=O)c2cccn2C)cc1	-1	nt	nt	nt	3	3
O=C(CN1CCC(n2nnc3cc(C(F)(F)F)ccc32)CC1)Nc1ccc2c(c1)CCC2	-1	3	-24	78*	-1	-2
CCN1C(=O)[C@H]2[C@@H](c3ccc(OC)cc3)N3C(=O)CN(Cc4ccccc4)C(=O)[C@@]3(C)[C@H]2C1=O	0	nt	nt	nt	0	-1
Cc1cc(C)cc(N2C(=O)CC(c3ccccc3)CC2=O)c1	0	nt	nt	nt	0	17*
COc1ccc(CNC(=O)C2CCC(=O)N(CCCN3CCCC3=O)C2)cc1 (stereo not given)	0	nt	nt	nt	0	0
O=C(CN1C(=O)NC2(CCCC2)C1=O)NCCc1ccc(F)cc1	0	nt	nt	nt	5	0
COc1ccc(NC(=O)c2ccc(-n3cccn3)c([N+](=O)[O-])c2)cc1	1	11	-2	19	-3	0
O=C(NCC1CCCO1)C(c1ccccn1)N(Cc1ccccc1Cl)C(=O)CN1C(=O)c2ccccc2S1(=O)=O (stereo not given)	0	3	15	-43	1	1
Cc1ccc(-c2nnc(SCC(=O)N/N=C/c3ccc(C)s3)n2-c2ccc(C)cc2)cc1	0	40	-1	75*	2	-3
CC(Oc1ccc(Cl)cc1Cl)C(=O)Nc1ccc(S(=O)(=O)Nc2cnc3ccccc3n2)cc1 (stereo not given)	nt	9	-9	22	nt	18*
N=c1ccn(CC(=O)c2ccc(-c3ccccc3)cc2)cc1	0	66*	1	-10	2	1
COc1ccc(Cn2c(=S)[nH]c3cc(OC)c(OC)cc3c2=O)cc1	-1	0	5	83*	2	0
Cc1c2ccccc2nc2c(F)c(N(C)C)c(F)c(F)c12	0	45	197*	9	12	-2
CCOC(=O)c1c(CC(C)C)csc1NC(=O)COC(=O)C1=NNC(=O)CC1	0	nt	nt	nt	-1	0
COc1cnc(SCC(=O)O)[nH]c1=O	-2	-2	-9	35	-1	-1
CC(/C=C1\SC(=S)N(NC(=O)c2ccncc2)C1=O)=C\c1ccccc1	0	nt	3	7	3	20*
Cc1ccc(C)c(NC(=S)NCCc2ccc(F)cc2)c1	-1	69*	-8	6	4	-1
Cc1nn(Cc2ccccc2)c(Cl)c1/C=N/NC(=O)CNc1cccc(C(F)(F)F)c1	0	3	5	94*	6	27*
O=C(c1cccc(F)c1)N1CCN=C1SCc1cccnc1	0	-1	-17	86*	-1	-4
CN(c1ccccc1)S(=O)(=O)c1ccc(Cl)c(C(=O)Nc2ccc(N3CCOCC3)cc2)c1	-2	0	-2	16	0	-2
SMILES	Tb MetRS inh	WT yeast gro inh	EBV gp42 block	CHOP inh	MPTP block	GRIN3A LBD mod
CCN(CC(=O)Nc1c(F)cccc1F)C(=O)CCOc1ccc(C)cc1	0	nt	nt	nt	0	2
Cn1c(CNc2nc3ccccc3n2C)nc2ccccc21	0	29	-2	0	-2	0
CCc1ccn2cc(-c3cc(-c4ccccc4)no3)nc2c1	-1	nt	-9	77*	1	-7
COc1ccc(Nc2nc(-c3cc4cccc(OC)c4oc3=O)cs2)cc1	-1	19	-6	39	4	16*
CC(C)(C)OC(=O)N(Cc1ccccc1)Cc1cccc(OCc2cccc(NC(=O)C3CC3)c2)c1	0	nt	nt	nt	2	-1
O=C(CCCCCN1C(=O)c2ccccc2C1=O)Nc1ccc(S(=O)(=O)N2CCCCC2)cc1	0	68*	-7	20	3	-9
COc1cccc(Nc2ccc([N+](=O)[O-])c3nonc23)c1	0	nt	nt	nt	30	-5
O=C(CCN1C(=O)/C(=C/c2ccc3c(c2)OCO3)SC1=S)NNC(=O)c1cccnc1	-1	-12	-12	41	5	-4
CC1CC(C)CN(C(=O)/C(=C\c2ccccc2)c2ccccc2)C1 (stereo not given)	-1	10	-7	68	0	-2
COc1cccc(/C=N/NC(=O)c2cnccn2)c1O	0	nt	5	50	1	-1
Cc1nn(-c2ccccc2)c2c1C(c1ccccc1)C(C#N)=C(N)O2 (stereo not given)	1	9	131*	13	7	-8
Cc1cc(C)nc(SCNC(=O)c2ccc(Cl)cc2)n1	2	7	-12	62	9	1
CN1CCN(c2ccc(S(=O)(=O)N3CCOCC3)cc2)CC1	0	nt	nt	nt	-1	0
NC(=O)CSc1nnc(C2CC2)n1Cc1ccccc1	0	-17	-8	-4	0	0
CCN(CC)S(=O)(=O)c1cccc(NC(=O)CSc2nnc(N)s2)c1	0	7	-27	-9	1	-1
Cc1ccc(-c2nc(-c3nccc4ccccc34)oc2-c2ccccc2)cc1	0	nt	-4	-10	0	11*
c1ccc2c(-c3nc(C4CCCCC4)no3)cc(-c3ccncc3)nc2c1	-1	43	8	33	6	15*
CCOC(=O)c1ccc(NC(=O)/C=C/c2cccs2)cc1	0	20	3	-12	1	23*
CS(=O)(=O)c1ccc(NS(=O)(=O)c2ccc(Cl)c(C(=O)NCc3ccco3)c2)cc1	0	nt	nt	nt	-1	-1
O=C(OC(C(=O)NCc1ccc2c(c1)OCO2)c1ccccc1F)c1ccco1 (stereo not given)	0	-4	-8	36	0	1
Oc1ccc(N=Cc2ccc(OCc3ccccc3)cc2)cc1	1	-3	-9	32	2	10*
COCCN(Cc1cn(C)nc1-c1ccccc1F)C(C)C	-1	1	-6	5	0	-1
Cc1ccc(NC(=O)C2(c3ccccc3)CC2(Cl)Cl)cc1C (stereo not given)	0	73*	-1	22	21	-6
O=S(=O)(NCc1ccccc1)c1ccc(-c2cnc(C3CC3)o2)cc1	1	nt	nt	nt	-1	2
C/C(=N\Nc1nc2ccccc2[nH]1)c1cc2ccccc2o1	0	60*	-7	-17	16	7
